Laboratory results: ChEMBL document CHEMBL4017446, “Discovery of (2-aminophenyl)methanol as a new molecular chaperone that rescues the localization of P123S mutant pendrin stably expressed in HEK293 cells” (Bioorg Med Chem, 2017)
Activity calls are given as the source filed them. No cut-off for these calls is given here.

Columns and labels:
[1] = system: T1, Pendrin (Homo sapiens), O43511 [P123S]; experiment: Chaperone activity at recombinant human C-terminal FLAG-tagged pendrin P123S mutant expressed in HEK293 cells assessed as fluorescence intensity ratio of plasma membrane to cytoplasm at 10 mM measured after 12 hrs by DAPI staining based immunofluorescence microscopic method; format: cell-based
T1 sequence (whole entry): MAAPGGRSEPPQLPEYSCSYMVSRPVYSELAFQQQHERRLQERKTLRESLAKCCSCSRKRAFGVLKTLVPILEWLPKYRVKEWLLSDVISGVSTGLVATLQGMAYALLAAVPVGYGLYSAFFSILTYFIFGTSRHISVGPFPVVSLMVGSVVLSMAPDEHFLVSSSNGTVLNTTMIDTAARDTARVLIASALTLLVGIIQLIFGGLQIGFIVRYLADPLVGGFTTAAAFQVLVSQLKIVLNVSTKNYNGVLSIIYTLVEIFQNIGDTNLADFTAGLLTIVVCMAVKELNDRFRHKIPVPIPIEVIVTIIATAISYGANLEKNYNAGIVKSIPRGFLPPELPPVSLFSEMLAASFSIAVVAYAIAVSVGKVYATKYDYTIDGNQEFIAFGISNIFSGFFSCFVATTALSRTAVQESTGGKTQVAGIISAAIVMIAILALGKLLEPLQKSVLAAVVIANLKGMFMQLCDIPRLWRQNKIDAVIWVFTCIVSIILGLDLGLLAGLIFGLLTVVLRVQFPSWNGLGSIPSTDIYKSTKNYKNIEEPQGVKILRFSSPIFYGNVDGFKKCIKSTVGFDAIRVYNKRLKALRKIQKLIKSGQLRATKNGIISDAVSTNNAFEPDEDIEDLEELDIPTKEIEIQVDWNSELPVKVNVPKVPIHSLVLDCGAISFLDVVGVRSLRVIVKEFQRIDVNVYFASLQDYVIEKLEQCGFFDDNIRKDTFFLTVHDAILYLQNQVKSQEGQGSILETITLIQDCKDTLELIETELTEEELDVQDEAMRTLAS
In short: (§1)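 Stable HEK293 line expressing FLAG-tagged P123S pendrin, grown in 10% FBS-RPMI-1640, treated 12 h with compound or vehicle (0.1% DMSO) in 35 mm dishes. Cells were fixed in 4% paraformaldehyde, stained with anti-FLAG primary antibody, Alexa Fluor 546 secondary and DAPI, and imaged by confocal microscopy. Mean intensities of 20 regions ([…]) in plasma membrane and cytoplasm gave the M/C ratio; 6–9 cells averaged.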

HEK293 [2] = experiment: Cytotoxicity against HEK293 cells harboring pendrin P123S mutant after 72 hrs by MTT assay; format: cell-based; details: Homo sapiens, HEK293, 72 h
In short: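 Stable P123S pendrin HEK293 cells were seeded at 5 × 10^4 cells/well and preincubated 12 h at 37 °C. Cells were then exposed to compound at various concentrations in RPMI-1640 for 72 h. Viability was measured by MTT, and IC50 was taken from semilogarithmic dose-response plots. Triplicate experiments.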

[3] = system: T1, Pendrin (Homo sapiens), O43511 [P123S]; experiment: Chaperone activity at recombinant human C-terminal FLAG-tagged pendrin P123S mutant expressed in HEK293 cells assessed as translocation of mutant protein from cytoplasm to plasma membrane at 1 to 10 mM measured after 12 hrs by DAPI staining based immunofluorescence microscopic analysis; format: cell-based
In short: (§2)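 HEK293 cells stably expressing FLAG-tagged P123S pendrin were incubated 12 h with compound or 0.1% DMSO in dishes. WT-pendrin cells given vehicle served as reference. Cells were fixed in paraformaldehyde, blocked in 1% BSA, stained with anti-FLAG/Alexa Fluor 546 secondary plus DAPI, and membrane versus cytoplasmic localization was judged by confocal imaging.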

[4] = system: T1, Pendrin (Homo sapiens), O43511 [P123S]; experiment: (§3) Chaperone activity at recombinant human C-terminal FLAG-tagged pendrin P123S mutant expressed in HEK293 cells assessed as intracellular localization of mutant protein in plasma membrane at 10 mM incubated for 12 hrs followed by compound washout measured after 6 hrs by DAPI staining based immunofluorescence microscopic analysis; format: cell-based
In short: (§4)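 Stable P123S pendrin HEK293 cells (5 × 10^4/well) were exposed to compound or 0.1% DMSO for 12 h, washed with PBS, then kept in fresh medium for 0, 6 or 12 h. They were then anti-FLAG/DAPI immunostained and imaged by confocal microscopy to follow pendrin distribution at the plasma membrane. Triplicate experiments.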

[5] = system: T1, Pendrin (Homo sapiens), O43511 [P123S]; experiment: Chaperone activity at recombinant human C-terminal FLAG-tagged pendrin P123S mutant expressed in HEK293 cells assessed as increase in fluorescence intensity ratio of plasma membrane to cytoplasm measured after 12 hrs by DAPI staining based immunofluorescence microscopic method; format: cell-based; in short: as §1
[6] = system: T1, Pendrin (Homo sapiens), O43511 [P123S]; experiment: as §3, with “12” for “6”; format: cell-based; in short: as §4
[7] = system: T1, Pendrin (Homo sapiens), O43511 [P123S]; experiment: Chaperone activity at recombinant human C-terminal FLAG-tagged pendrin P123S mutant expressed in HEK293 cells assessed as increase in localization of protein mutant in plasma membrane at 1 to 30 mM after 12 hrs by DAPI staining based immunofluorescence microscopic analysis; format: cell-based
In short: (§5)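 Stable P123S pendrin HEK293 cells were screened in 96-well plates after 12 h exposure to compound or 0.1% DMSO. WT cells with vehicle served as positive control. Cells were anti-FLAG/DAPI immunostained, and about 100 cells per field across 100 fields were imaged by automated high-content analysis. The read-out was cytoplasmic fluorescence intensity in a 5-pixel band 2–7 pixels inside the cell outline.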

[8] = system: T1, Pendrin (Homo sapiens), O43511 [P123S]; experiment: Chaperone activity at recombinant human C-terminal FLAG-tagged pendrin P123S mutant expressed in HEK293 cells assessed as translocation of mutant protein from cytoplasm to plasma membrane at 3 mM measured after 12 hrs by DAPI staining based immunofluorescence microscopic analysis; format: cell-based; in short: as §2
HEK293 [9] = experiment: Induction of HEK293 cell aggregation measured after 12 hrs by DAPI staining based immunofluorescence microscopic method; details: human, hek293, 12 h
In short: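 Stable P123S pendrin HEK293 cells were incubated with compound for 12 h in 35 mm dishes, then immunostained with anti-FLAG and DAPI. Cell aggregation was observed under a fluorescence microscope.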

HEK293 [10] = experiment: Cytotoxicity against HEK293 cells harboring pendrin P123S mutant assessed as decrease in cell viability at 15 mM after 72 hrs by MTT assay; format: cell-based; details: human, hek293, 72 h, 15000 µM
[11] = system: T1, Pendrin (Homo sapiens), O43511 [P123S]; experiment: Chaperone activity at recombinant human C-terminal FLAG-tagged pendrin P123S mutant expressed in HEK293 cells assessed as fluorescence intensity ratio of plasma membrane to cytoplasm at 0.3 mM measured after 12 hrs by DAPI staining based immunofluorescence microscopic method; format: cell-based; in short: as §1
[12] = system: T1, Pendrin (Homo sapiens), O43511 [P123S]; experiment: Chaperone activity at recombinant human C-terminal FLAG-tagged pendrin P123S mutant expressed in HEK293 cells assessed as translocation of mutant protein from cytoplasm to plasma membrane at 0.1 mM measured after 12 hrs by DAPI staining based immunofluorescence microscopic analysis; format: cell-based; in short: as §2
[13] = system: T1, Pendrin (Homo sapiens), O43511 [P123S]; experiment: as §3, with “0.1” for “10”, “12” for “6”; format: cell-based; in short: as §4
[14] = system: T1, Pendrin (Homo sapiens), O43511 [P123S]; experiment: Chaperone activity at recombinant human C-terminal FLAG-tagged pendrin P123S mutant expressed in HEK293 cells assessed as increase in localization of protein mutant in plasma membrane at 0.03 to 1 mM after 12 hrs by DAPI staining based immunofluorescence microscopic analysis; format: cell-based; in short: as §5
[15] = system: T1, Pendrin (Homo sapiens), O43511 [P123S]; experiment: Potency index, ratio of compound effect to salicylate effect for chaperone activity at recombinant human C-terminal FLAG-tagged pendrin P123S mutant expressed in HEK293 cells assessed as translocation of mutant protein from cytoplasm to plasma membrane; format: cell-based
[16] = system: T1, Pendrin (Homo sapiens), O43511 [P123S]; experiment: Chaperone activity at recombinant human C-terminal FLAG-tagged pendrin P123S mutant expressed in HEK293 cells assessed as fluorescence intensity ratio of plasma membrane to cytoplasm at 0.1 mM measured after 12 hrs by DAPI staining based immunofluorescence microscopic method; format: cell-based; in short: as §1
[17] = system: T1, Pendrin (Homo sapiens), O43511 [P123S]; experiment: as §3, with “0.1” for “10”; format: cell-based; in short: as §4

Compound | IC50 (HEK293 [2]) [mM] | Activity [7] | Activity (HEK293 [10]) [%] | other results
Cc1ccc(O)c(C(=O)O)c1 | 9.8 | – | – | Ratio [1]: 1.7; Activity [3]: Active; Activity [4]: Active; Activity [5]: Dose-dependent effect
O=C(O)c1cc([N+](=O)[O-])ccc1O | 5.3 | Active | – | Ratio [1]: 1.3; Activity [6]: Active; Activity [4]: Active; Activity [8]: Active; Activity [5]: Dose-dependent effect
O=C(O)Cc1ccccc1O | 12.1 | Active | – | –
CC(O)CC(=O)O (stereo unspecified) | > 15 | Active | – | –
O=C(O)c1ccc([N+](=O)[O-])cc1O | 12.5 | Active | – | Activity (HEK293 [9]): Toxic
Nc1cccc(CO)c1 | > 15 | – | 46.7 | –
OCCc1ccccc1O | > 15 | Active | 38.3 | Activity (HEK293 [9]): Toxic
Nc1ccc(CO)cc1 | 12.7 | – | – | –
OB(O)c1ccccc1O | > 15 | Active | 22.3 | Activity (HEK293 [9]): Toxic
Nc1ccccc1CCO | > 15 | inactive | 35.8 | –
O=C(O)c1c(O)cccc1O | 10.6 | inactive | – | –
O=C(O)c1cccc(O)c1O [2,3-DIHYDROXYBENZOIC ACID] | > 15 | inactive | 47.4 | –
Nc1ccccc1C(=O)O [ANTHRANILIC ACID] | > 15 | inactive | 46.9 | –
CC(=O)Oc1ccccc1C(=O)O [ASPIRIN] | 10.2 | inactive | – | –
O=C(O)c1cc(O)ccc1O [GENTISIC ACID] | > 15 | inactive | 46.8 | –
Nc1ccccc1CO [ISATOIC ANHYDRIDE] | – | – | – | Ratio [11]: 1.8; Activity [12]: Active; Activity [13]: Active; Activity [14]: Active; Ratio [15]: 100; Ratio [16]: 0.9; Activity [5]: Dose-dependent effect; Activity [17]: Active
O=C(O)CC(=O)O [MALONIC ACID] | 9.7 | – | – | –
Nc1ccc(O)c(C(=O)O)c1 [MESALAMINE] | > 15 | inactive | 35.5 | –
O=C(O)c1ccc(O)c(O)c1 [PROTOCATECHUIC ACID] | > 15 | inactive | 37 | –
OCc1ccccc1O [SALICYL ALCOHOL] | > 15 | inactive | 25.3 | –
O=C(O)c1ccccc1O [SALICYLIC ACID] | > 15 | – | 4.2 | Ratio [1]: 1; Activity [4]: inactive; Activity [5]: Dose-dependent effect
O=C(O)c1ccccc1S [THIOSALICYLIC ACID] | 12.7 | inactive | – | –
